Screens as filed in PubChem BioAssay.
KCNQ1 block – inhibitors of human KCNQ1 potassium channel; 310,000 compounds, 1.3% hits; CHO-K1 KCNQ1, FluxOR thallium flux fluorescence; stronger effect = higher value; B-score at 10 µM; AID 2642; P51787;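 active = compounds whose thallium flux B-score, printed positive for inhibition, exceeds three library SD while starting fluorescence stays within three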;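 also: channel opened by potassium depolarization with thallium stimulus after 20 min compound exposure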
KCNK3 block – human KCNK3 channel inhibition, primary screen; 340,000 compounds, 0.84% hits; O14649; CHO-KCNK3 thallium flux, FluxOR fluorescence; stronger effect = lower value; B-score at 10 µM;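 active = B-score under library mean minus 4 SD, starting fluorescence ratio at most library mean plus 5 SD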;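 also: more negative B-score means stronger inhibition of thallium flux through KCNK3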
hERG rescue – compounds protecting human hERG from proarrhythmic drug block. Q12809. CHO-hERG, FluxOR thallium flux, dofetilide IC70 present. activation (rescue from dofetilide block), less the hit threshold, % at 10 µM. 310,000 compounds, 0.51% hits. AID 1511;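 active = activation above the mean of controls blocked by dofetilide plus 5 SD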;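 also: thallium influx through hERG after potassium depolarization seen as dye fluorescence rise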
KCNK9 block – human KCNK9 channel inhibition. B-score at 10 µM. 310,000 compounds, 1.2% hits. Q9NPC2. HEK293 KCNK9, FluxOR thallium flux fluorescence; stronger effect = lower value. AID 488922;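 active = ratio B-score over 3 SD below the library mean, with starting fluorescence within 5 SD of its mean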;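 also: negative B-score means less thallium flux so channel inhibition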
KCNQ1 act – potentiators or activators of human KCNQ1 potassium channel | B-score at 10 µM | P51787 | CHO-K1 KCNQ1, thallium flux FluxOR fluorescence; stronger effect = higher value | 310,000 compounds, 0.35% hits;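 active = fluorescence ratio B-score, a plate-corrected score, at least three library SD, with initial intensity B-score within 5 SD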
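Test system: CHO-K1 cells stably expressing KCNQ1 / Medium: assay buffer / Also added: depolarizing K+/Tl+ stimulus, K2SO4 and Tl2SO4 each 12.5 mM in 5x stock / Incubation: 90 min dye loading and 20 min compound exposure, both at room temperature / Signal: thallium influx via FluxOR fluorescence, kinetic imaging / Evaluation: B score of baseline-normalized fluorescence ratio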
Kir21 block – blocks the mouse Kir2.1 inward-rectifier potassium channel; B-score at 10 µM; HEK293-Kir2.1, FluxOR thallium flux fluorescence; stronger effect = lower value; AID 1672; P35561; 310,000 compounds, 0.85% hits;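 active = fluorescence ratio B-score at or below minus 3 SD of library scores, with starting-brightness B-score within 2 SD, cut at about -4.2 in these data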;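 also: channel flux triggered by added potassium and thallium sulfate stimulus; B-score of peak minus minimum fluorescence over baseline after thallium stimulus; more negative B-score means stronger Kir2.1 block with less thallium influx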
Target sequence (P35561 whole entry, looked up): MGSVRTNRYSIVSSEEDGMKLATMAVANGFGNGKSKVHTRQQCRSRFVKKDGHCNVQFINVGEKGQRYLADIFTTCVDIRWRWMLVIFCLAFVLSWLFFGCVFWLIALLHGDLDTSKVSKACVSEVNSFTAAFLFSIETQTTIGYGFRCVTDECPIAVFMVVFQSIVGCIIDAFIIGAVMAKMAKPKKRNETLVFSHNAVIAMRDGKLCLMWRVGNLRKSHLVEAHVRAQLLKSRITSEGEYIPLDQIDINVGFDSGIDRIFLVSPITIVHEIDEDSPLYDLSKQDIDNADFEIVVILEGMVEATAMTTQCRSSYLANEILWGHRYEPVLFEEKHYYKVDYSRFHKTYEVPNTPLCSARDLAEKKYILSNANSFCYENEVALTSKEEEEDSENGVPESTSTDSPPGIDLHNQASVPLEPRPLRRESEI
KCNQ1 inh valid – human KCNQ1 channel inhibition, validation assay | shares compounds with KCNQ1 block | KCNQ1 cell line, FluxOR thallium flux fluorescence | inhibition, % at 10 µM | 1,600 compounds, 93% hits | AID 588353;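 active = primary screen active, with duplicate mean exceeding buffer control mean plus 3 SD of buffer wells, cut at about 28% in these data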;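 also: 0% = buffer control ratio and 100% = XE991 inhibitor control ratio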
CHO KCNQ1 ctr – activity in parental CHO cells lacking KCNQ1. shares compounds with KCNQ1 block. parental CHO-K1, FluxOR thallium flux fluorescence ratio; stronger effect = lower value; zero means no signal rise above baseline. fluorescence ratio (Tl flux) at 10 µM. 1,600 compounds, 21% hits;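 active = mean of duplicate thallium-flux fluorescence ratios in parental host cells more than 5 SD below the buffer control mean, cut at about 0.38 in these data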;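 also: ratio is peak minus minimum fluorescence divided by baseline fluorescence; actives read low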
KCNQ1 ephys val – blocks human KCNQ1 current in automated patch clamp; 490 compounds, 20% hits; KCNQ1-CHO cells; shares compounds with KCNQ1 block; calls only at 10 µM;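 active = KCNQ1 current drop exceeding 3 SD of negative control wells, seen in both duplicate runs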;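 also: steady state current during a 2 s step from -80 to +40 mV; negative values mean current inhibition and positive values mean potentiation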
KCNQ2 spec – KCNQ1 inhibitor that also blocks rat KCNQ2 channel; shares compounds with KCNQ1 block; KCNQ2 cells, FluxOR thallium flux fluorescence; inhibition, % at 10 µM; 1,600 compounds, 71% hits; AID 651746;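 active = mean percent inhibition of the KCNQ2 thallium signal more than 5 SD above the buffer-only control wells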;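 also: KCNQ2 expressed in CHO cells; 0% = buffer control wells and 100% = XE-991 inhibitor control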
KCNQ1-KCNE1 inh – selectivity of KCNQ1 inhibitors: inhibition of human KCNQ1/KCNE1 channel. 1,600 compounds, 77% hits. inhibition, % at 10 µM. AID 652147. KCNQ1/KCNE1 cells, FluxOR thallium flux fluorescence. shares compounds with KCNQ1 block;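 active = mean percent inhibition of duplicate wells above the buffer-only control mean plus 3 SD of those controls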;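 also: 0% = buffer only wells and 100% = XE-991 inhibitor control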
* = called active by the depositor. Rows were chosen to be rich in hits. Some 3.7% of all compounds tested hit in one or more screens of this group.

What do the screens show for `CC(C)c1ccc(NC(=S)NCc2ccc3c(c2)OCO3)cc1`?
KCNQ1 block: 8*; KCNK3 block: inactive; hERG rescue: -15; KCNK9 block: inactive; KCNQ1 act: inactive; Kir21 block: 1.8; KCNQ1 inh valid: 82*; CHO KCNQ1 ctr: 0.51; KCNQ2 spec: inactive; KCNQ1-KCNE1 inh: 61%*

What do the screens show for `CCCCNc1c2c3c(cccc3n(C)c1=O)C(=O)c1ccccc1-2`?
KCNQ1 block: 29*; KCNK3 block: inactive; hERG rescue: -38; KCNK9 block: inactive; KCNQ1 act: inactive; Kir21 block: -12; KCNQ1 inh valid: active; CHO KCNQ1 ctr: 0.013*; KCNQ2 spec: inactive; KCNQ1-KCNE1 inh: inactive

Results for CCc1c(C#N)c(SCCC(=O)Nc2ccc(F)cc2)nc2c1C(=O)CC(C)(C)C2 ?
KCNQ1 block: 12*; KCNK3 block: inactive; hERG rescue: -19; KCNK9 block: inactive; KCNQ1 act: inactive; Kir21 block: -0.18; KCNQ1 inh valid: 130*; CHO KCNQ1 ctr: 0.38*; KCNQ2 spec: 98%*; KCNQ1-KCNE1 inh: 160%*

What do the screens show for `Cc1ccc(-c2cc3nc(C)cc(C)n3n2)cc1`?
KCNQ1 block: inactive; KCNK3 block: inactive; hERG rescue: -9; KCNK9 block: inactive; KCNQ1 act: inactive; Kir21 block: -0.73

How did COc1ccccc1N1CCN(C(=O)CN(C2CCCCC2)S(C)(=O)=O)CC1 do in these assays?
KCNQ1 block: inactive; KCNK3 block: inactive; hERG rescue: -11; KCNK9 block: inactive; KCNQ1 act: inactive; Kir21 block: 0.23

What do the screens show for `O=C(COc1ccccc1F)OCC(=O)c1ccc([N+](=O)[O-])cc1`?
KCNK3 block: inactive

What do the screens show for `COc1cc2c(cc1OC)C(Nn1cnnc1)=NC1(CCCC1)C2`?
KCNQ1 block: inactive; KCNK3 block: inactive; hERG rescue: -6; KCNK9 block: inactive; KCNQ1 act: inactive; Kir21 block: -0.53

What do the screens show for `S=C(NCc1ccccc1)Nc1ccc(Oc2ccccc2)cc1`?
KCNQ1 block: 7*; KCNK3 block: inactive; hERG rescue: -4; KCNK9 block: inactive; KCNQ1 act: inactive; Kir21 block: -0.1; KCNQ1 inh valid: 94*; CHO KCNQ1 ctr: 0.43; KCNQ1 ephys val: inactive; KCNQ2 spec: 74%*; KCNQ1-KCNE1 inh: 49%*

What do the screens show for `CN(C)CCCCOc1ccccc1-c1ccccc1`?
KCNQ1 block: inactive; KCNK3 block: inactive; hERG rescue: -9; KCNK9 block: inactive; KCNQ1 act: inactive; Kir21 block: -2.7

What do the screens show for `O=C(Nc1ccc(Cl)cn1)C1CCCN(c2ncnc3c2nc2n3CCCCC2)C1` (centres undefined)?
KCNQ1 block: inactive; KCNK3 block: inactive; hERG rescue: -15; KCNK9 block: inactive; KCNQ1 act: inactive; Kir21 block: 0.2

How did O=C(NC1CCCCC1)N1CCSC1=Nc1ccccc1 do in these assays?
KCNQ1 block: 10*; KCNK3 block: inactive; hERG rescue: -20; KCNK9 block: inactive; KCNQ1 act: inactive; Kir21 block: 1.3; KCNQ1 inh valid: 103*; CHO KCNQ1 ctr: 0.41; KCNQ1 ephys val: inactive; KCNQ2 spec: 110%*; KCNQ1-KCNE1 inh: 111%*

How did CN(Cc1ccc(F)cc1)C(=O)c1cccc(S(=O)(=O)N2CCN(c3ccccc3)CC2)c1 do in these assays?
KCNQ1 block: 7*; KCNK3 block: inactive; hERG rescue: -8; KCNK9 block: inactive; KCNQ1 act: inactive; Kir21 block: -0.99; KCNQ1 inh valid: 76*; CHO KCNQ1 ctr: 0.46; KCNQ2 spec: 70%*; KCNQ1-KCNE1 inh: inactive

Results for Cc1nc([N+](=O)[O-])cn1CC(=O)c1ccc(OC(F)(F)F)cc1 ?
KCNQ1 block: inactive; KCNK3 block: inactive; hERG rescue: 0; KCNK9 block: inactive; KCNQ1 act: inactive; Kir21 block: 0.95

What do the screens show for `CCCCCCCCN1[C@@H](CC(=O)OC)c2cc(F)ccc2S1(=O)=O`?
KCNQ1 block: inactive; KCNK3 block: inactive; hERG rescue: -5; KCNK9 block: inactive; KCNQ1 act: inactive; Kir21 block: -0.77

Results for OCCN1CCN(C(=S)NC2CCCC2)CC1 ?
KCNQ1 block: 10*; KCNK3 block: inactive; hERG rescue: -12; KCNK9 block: inactive; KCNQ1 act: inactive; Kir21 block: 1.2; KCNQ1 inh valid: 83*; CHO KCNQ1 ctr: 0.52; KCNQ2 spec: inactive; KCNQ1-KCNE1 inh: 110%*

What do the screens show for `Oc1ccccc1N1CCN(c2ncnc3scc(-c4ccccc4)c23)CC1`?
KCNQ1 block: 6*; KCNK3 block: inactive; hERG rescue: -19; KCNK9 block: -8*; KCNQ1 act: inactive; Kir21 block: -0.75; KCNQ1 inh valid: 112*; CHO KCNQ1 ctr: 0.41; KCNQ1 ephys val: inactive; KCNQ2 spec: 91%*; KCNQ1-KCNE1 inh: 156%*

What do the screens show for `CCOc1ccc(S(=O)(=O)N2CCCC(C(=O)NC3CC3)C2)cc1Cl` (centres undefined)?
KCNQ1 block: inactive; KCNK3 block: inactive; hERG rescue: -4; KCNK9 block: inactive; KCNQ1 act: inactive; Kir21 block: 0.01

How did Cc1cc(N=Cc2c(O)n(-c3cccc(Cl)c3)c(=O)c3ccccc23)no1 do in these assays?
KCNQ1 block: inactive; KCNK3 block: inactive; hERG rescue: -2; KCNK9 block: inactive; KCNQ1 act: inactive; Kir21 block: 0

What do the screens show for `Clc1cccc(-c2cc3nc4c(c(N5CCOCC5)n3n2)CCCC4)c1`?
KCNQ1 block: 6*; KCNK3 block: -9.1*; hERG rescue: -5; KCNK9 block: inactive; KCNQ1 act: inactive; Kir21 block: -0.1; KCNQ1 inh valid: 101*; CHO KCNQ1 ctr: 0.48; KCNQ2 spec: 78%*; KCNQ1-KCNE1 inh: 117%*

How did CCN(CC)c1ccc(S(=O)(=O)N2CCOCC2)cc1NC(=O)CN1CCN(Cc2ccccc2)CC1 do in these assays?
KCNQ1 block: inactive; KCNK3 block: inactive; hERG rescue: -6; KCNK9 block: inactive; KCNQ1 act: inactive; Kir21 block: 0.38
